Source: ChEMBL document CHEMBL4699573, “Design, Synthesis, and Pharmacological Evaluation of Analogues Derived from the PLEV Tetrapeptide as Protein-Protein Interaction Modulators of Voltage-Gated Sodium Channel 1.6” (J Med Chem, 2020)
Active and inactive are the calls of the source. The calls are words filed in the database; no cut-off is given here. Residues, ends and D or L forms follow the SMILES beside them. *: point of attachment. Adamantane1carbonyl = O=C(C12CC3CC(CC(C3)C1)C2)*; Pyrrolidide = C1CCN(*)C1; Cbz = O=C(OCc1ccccc1)*; OcHex = C1CCC(O*)CC1; OtBu = CC(C)(C)O*; OAll = C=CCO*

Columns and labels:
[1] = molecular target: T1, Sodium channel protein type 8 subunit alpha (Homo sapiens, UniProt Q9UQD0); experiment: Binding affinity to human recombinant Nav1.6 C-terminal domain expressed in Escherichia coli BL21 assessed as dissociation constant by SPR analysis
Outline: (§1)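 Biacore T100 runs with FGF14 (17,896 RU) or Nav1.6 C-tail (6,800 RU) amine-coupled on CM5 at pH 5.5. Compounds at 0.195–200 μM in PBS, 0.005% Tween-20, 2% DMSO; 50 μL/min at 25 °C. 120 s association, 150 s dissociation, DMSO calibration, blank subtraction. Rates from a Langmuir 1:1 fit; KD averages the kinetic and steady-state values. At least duplicate experiments.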
Target sequence in this assay (Q9UQD0 whole entry, the tested form may be a part): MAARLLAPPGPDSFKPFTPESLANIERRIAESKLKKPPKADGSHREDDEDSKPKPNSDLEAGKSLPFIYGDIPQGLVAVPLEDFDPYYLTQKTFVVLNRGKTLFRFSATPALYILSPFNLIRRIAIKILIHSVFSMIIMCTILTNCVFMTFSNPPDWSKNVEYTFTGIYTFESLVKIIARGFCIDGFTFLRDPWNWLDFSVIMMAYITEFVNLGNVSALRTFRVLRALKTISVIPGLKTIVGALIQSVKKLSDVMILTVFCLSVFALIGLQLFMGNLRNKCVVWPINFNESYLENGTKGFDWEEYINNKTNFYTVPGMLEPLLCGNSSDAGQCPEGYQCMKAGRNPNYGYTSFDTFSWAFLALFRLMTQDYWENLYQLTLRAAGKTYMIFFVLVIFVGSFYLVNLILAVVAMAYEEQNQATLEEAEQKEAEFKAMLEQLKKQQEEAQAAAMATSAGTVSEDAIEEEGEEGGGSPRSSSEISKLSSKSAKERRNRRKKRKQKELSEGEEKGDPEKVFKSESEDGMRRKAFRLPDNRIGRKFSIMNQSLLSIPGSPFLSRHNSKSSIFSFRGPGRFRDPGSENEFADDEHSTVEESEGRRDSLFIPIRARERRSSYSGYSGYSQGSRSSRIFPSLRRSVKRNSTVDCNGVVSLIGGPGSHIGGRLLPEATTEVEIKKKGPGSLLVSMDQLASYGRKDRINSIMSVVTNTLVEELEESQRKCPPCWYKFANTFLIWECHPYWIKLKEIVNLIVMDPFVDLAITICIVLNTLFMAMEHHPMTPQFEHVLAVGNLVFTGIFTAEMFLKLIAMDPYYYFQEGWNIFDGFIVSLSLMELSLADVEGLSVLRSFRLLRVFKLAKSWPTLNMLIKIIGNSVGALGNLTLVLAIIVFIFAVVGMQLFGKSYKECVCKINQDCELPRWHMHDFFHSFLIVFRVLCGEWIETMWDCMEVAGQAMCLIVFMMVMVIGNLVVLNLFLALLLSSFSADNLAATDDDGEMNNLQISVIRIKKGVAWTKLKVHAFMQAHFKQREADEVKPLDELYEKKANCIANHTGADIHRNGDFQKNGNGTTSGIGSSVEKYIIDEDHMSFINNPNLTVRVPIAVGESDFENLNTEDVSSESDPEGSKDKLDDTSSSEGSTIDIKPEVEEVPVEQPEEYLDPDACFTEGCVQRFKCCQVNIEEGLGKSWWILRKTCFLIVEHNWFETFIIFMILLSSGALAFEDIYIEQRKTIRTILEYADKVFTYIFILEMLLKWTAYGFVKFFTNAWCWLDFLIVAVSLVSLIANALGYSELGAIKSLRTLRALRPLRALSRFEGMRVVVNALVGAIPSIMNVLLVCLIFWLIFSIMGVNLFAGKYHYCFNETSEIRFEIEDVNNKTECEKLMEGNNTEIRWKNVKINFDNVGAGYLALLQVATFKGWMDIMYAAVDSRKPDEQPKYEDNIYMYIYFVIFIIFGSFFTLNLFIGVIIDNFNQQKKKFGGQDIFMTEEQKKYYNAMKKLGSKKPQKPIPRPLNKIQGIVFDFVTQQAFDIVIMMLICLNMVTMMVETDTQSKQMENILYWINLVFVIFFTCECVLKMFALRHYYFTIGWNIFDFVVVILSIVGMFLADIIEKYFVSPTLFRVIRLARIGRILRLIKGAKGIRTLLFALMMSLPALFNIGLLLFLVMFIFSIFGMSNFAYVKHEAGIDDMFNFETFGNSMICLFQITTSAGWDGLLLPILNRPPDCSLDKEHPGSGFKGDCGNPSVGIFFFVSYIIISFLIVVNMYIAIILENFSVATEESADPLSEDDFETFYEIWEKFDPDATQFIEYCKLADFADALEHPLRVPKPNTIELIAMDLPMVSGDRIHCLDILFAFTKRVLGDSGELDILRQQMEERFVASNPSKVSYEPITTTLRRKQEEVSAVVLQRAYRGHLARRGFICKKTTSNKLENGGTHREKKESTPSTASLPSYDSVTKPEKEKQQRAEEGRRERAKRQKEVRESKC

[2] = (§2) Modulation of recombinant human FGF141b (1 to 252 residues)-recombinant human Nav1.6 C-terminal tail (1763 to 1976 residues) protein-protein interaction expressed in HEK293 cells measured at 2 mins interval for 20 mins by split-luciferase complementation assay; format: cell-based
Outline: (§3)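 Double-stable HEK293 line expressing CLuc-FGF14 and CD4-Nav1.6-C-tail-NLuc, kept on G418 and puromycin. Cells seeded for 24 h, then given compound for 1 h in serum-free, phenol red-free DMEM/F12 with a final 0.5% DMSO: 50 μM for screening, 0.25–100 μM over eight concentrations for dose-response; n = 4. D-luciferin added and read every 2 min for 20 min at 37 °C. Peak luminescence expressed as percent of per-plate DMSO mean (n = 32). IC50 from four-parameter nonlinear fit. At least 3 experiments.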

HEK293 [3] = experiment: Inhibition of full-length Photinus pyralis luciferase transfected in HEK293 cells at 25 uM incubated for 1 hrs by split-luciferase complementation assay; format: cell-based
Outline: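 HEK293 cells transfected with full-length Photinus pyralis luciferase, then treated 1 h with 25 μM compound (n = 4) or 0.5% DMSO (n = 32). Luminescence read after D-luciferin addition, as in the LCA, normalized to per-plate DMSO controls. One-way ANOVA with Dunnett's test.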

HEK293 [4] = experiment: Cytotoxicity against HEK293 cells assessed as reduction in cell viability measured after 18 hrs by celltiter-blue assay; details: human, hek293, 18 h
[5] = molecular target: T2, Fibroblast growth factor 14 (Homo sapiens) (UniProt Q92915); experiment: Binding affinity to human recombinant FGF14 expressed in Escherichia coli BL21 assessed as association rate constant by SPR analysis; details: filed as modulator; outline: as §1
T2 sequence (whole entry): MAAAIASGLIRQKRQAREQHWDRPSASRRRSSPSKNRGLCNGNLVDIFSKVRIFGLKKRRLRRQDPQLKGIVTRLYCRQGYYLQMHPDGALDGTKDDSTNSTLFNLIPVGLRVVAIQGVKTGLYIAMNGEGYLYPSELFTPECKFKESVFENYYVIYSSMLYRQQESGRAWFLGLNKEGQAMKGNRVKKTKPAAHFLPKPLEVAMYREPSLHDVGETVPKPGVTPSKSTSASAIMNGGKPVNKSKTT

[6] = molecular target: T1, Sodium channel protein type 8 subunit alpha; experiment: Binding affinity to human recombinant Nav1.6 C-terminal domain expressed in Escherichia coli BL21 assessed as association rate constant by SPR analysis; details: filed as modulator; outline: as §1
Target sequence in this assay (Q9UQD0 whole entry, looked up, the tested form may be a part): as the sequence (Q9UQD0 whole entry, the tested form may be a part) above

[7] = molecular target: T2, Fibroblast growth factor 14 (Homo sapiens); experiment: Binding affinity to human recombinant FGF14 expressed in Escherichia coli BL21 assessed as assessed as induction of protein denaturation by measuring change in melting temperature at 50 uM by fluorescent dye based thermal shift assay; details: filed as modulator
[8] = molecular target: T3, Fibroblast growth factor 14 (Homo sapiens, UniProt Q92915); experiment: Binding affinity to human recombinant FGF14 expressed in Escherichia coli BL21 assessed as dissociation constant by SPR analysis; outline: as §1
T3 sequence (Q92915 whole entry): T2 sequence (whole entry)

[9] = molecular target: T2, Fibroblast growth factor 14 (Homo sapiens); experiment: Binding affinity to human recombinant FGF14 expressed in Escherichia coli BL21 assessed as dissociation rate constant by SPR analysis; details: filed as modulator; outline: as §1
[10] = molecular target: T1, Sodium channel protein type 8 subunit alpha; experiment: Binding affinity to human recombinant Nav1.6 C-terminal domain expressed in Escherichia coli BL21 assessed as dissociation rate constant by SPR analysis; details: filed as modulator; outline: as §1
Target sequence in this assay (Q9UQD0 whole entry, looked up, the tested form may be a part): as the sequence (Q9UQD0 whole entry, the tested form may be a part) above

HEK293 [11] = experiment: as §2, with “cells assessed as relative luminescence value at 50 uM” for “cells”, “assay relative to control” for “assay”; format: cell-based; details: filed as modulator, time min 2-20; outline: as §3
[12] = molecular target: T1, Sodium channel protein type 8 subunit alpha; experiment: Binding affinity to human recombinant Nav1.6 C-terminal domain expressed in Escherichia coli BL21 assessed as assessed as induction of protein denaturation by measuring change in melting temperature at 10 uM by fluorescent dye based thermal shift assay; details: filed as modulator, dose 50.0 µM
Target sequence in this assay (Q9UQD0 whole entry, looked up, the tested form may be a part): as the sequence (Q9UQD0 whole entry, the tested form may be a part) above

HEK293 [13] = experiment: Modulation of recombinant human FGF141b (1 to 252 residues)-recombinant human Nav1.6 C-terminal tail (1763 to 1976 residues) protein-protein interaction expressed in HEK293 cells measured at 2 mins interval for 20 mins by split-luciferase complementation assay relative to control; format: cell-based; details: filed as modulator, time min 2-20; outline: as §3

SMILES | Kd [1] [µM] | IC50 [2] [µM] | inhibition (HEK293 [3]) | Activity (HEK293 [4]) | K [5] | K [6] | ΔTm [7] [°C] | Kd [8] [µM] | K [9] | K [10] | Activity (HEK293 [11]) [%] | ΔTm [12] [°C] | Efficacy (HEK293 [13]) [%]
CC(C)C[C@H](NC(=O)[C@@H]1CCCN1C(=O)C12CC3CC(CC(C3)C1)C2)C(=O)N[C@@H](CCC(=O)OC(C)(C)C)C(=O)N[C@H](C(=O)OC1CCCCC1)C(C)C (Adamantane1carbonyl-PLE(OtBu)V-OcHex) | > 200 | 35.3 | inactive | Non-Toxic | 7.35 10^3/M/s | 7.16 10^5/M/s | -2.21 | 7.02 | 1.39 10^-2/s | 1.7 10^-4/s | 43.4 | 0.43 | 69.9
CC(C)C[C@H](NC(=O)[C@@H]1CCCN1C(=O)OCc1ccccc1)C(=O)N[C@@H](CCC(=O)OC(C)(C)C)C(=O)N[C@H](C(=O)N1CCCC1)C(C)C (Cbz-PLE(OtBu)V-Pyrrolidide) | – | 33.4 | inactive | Non-Toxic | 4.61 10^2/M/s | – | 3.38 | 189 | 9.91 10^-4/s | – | 14 | -0.48 | 96.9
CCOC(=O)[C@@H](NC(=O)[C@H](CCC(=O)OC(C)(C)C)NC(=O)[C@H](CC(C)C)NC(=O)[C@@H]1CCCN1C(=O)C12CC3CC(CC(C3)C1)C2)C(C)C (Adamantane1carbonyl-PLE(OtBu)V-OEt) | 67.3 | 13.3 | – | – | 2.17 10^2/M/s | 2.64 10^3/M/s | – | 9.47 | 2.05 10^-2/s | 1.22 10^-2/s | – | – | 82.3
C=CCOC(=O)[C@@H](NC(=O)[C@H](CCC(=O)OC(C)(C)C)NC(=O)[C@H](CC(C)C)NC(=O)[C@@H]1CCCN1C(=O)C12CC3CC(CC(C3)C1)C2)C(C)C (Adamantane1carbonyl-PLE(OtBu)V-OAll) | > 200 | 11.5 | inactive | Non-Toxic | 1.79 10^4/M/s | 6.16 10^6/M/s | -4.55 | 1.31 | 9.32 10^-3/s | 2.73 10^-3/s | 5 | 0.04 | 95.5
CC(C)C[C@H](NC(=O)[C@@H]1CCCN1C(=O)C12CC3CC(CC(C3)C1)C2)C(=O)N[C@@H](CCC(=O)OC(C)(C)C)C(=O)N[C@H](C(=O)OC(C)(C)C)C(C)C (Adamantane1carbonyl-PLE(OtBu)V-OtBu) | > 200 | 33.9 | inactive | Non-Toxic | 1.62 10^3/M/s | 8.29 10^5/M/s | -0.89 | 6.94 | 5.8 10^-3/s | 7.94 10^-3/s | 33.6 | -0.13 | 92.1
